Assay [1] deals with T1, Toll-like receptor 7 (Homo sapiens) (UniProt Q9NYK1).
T1 sequence (whole entry): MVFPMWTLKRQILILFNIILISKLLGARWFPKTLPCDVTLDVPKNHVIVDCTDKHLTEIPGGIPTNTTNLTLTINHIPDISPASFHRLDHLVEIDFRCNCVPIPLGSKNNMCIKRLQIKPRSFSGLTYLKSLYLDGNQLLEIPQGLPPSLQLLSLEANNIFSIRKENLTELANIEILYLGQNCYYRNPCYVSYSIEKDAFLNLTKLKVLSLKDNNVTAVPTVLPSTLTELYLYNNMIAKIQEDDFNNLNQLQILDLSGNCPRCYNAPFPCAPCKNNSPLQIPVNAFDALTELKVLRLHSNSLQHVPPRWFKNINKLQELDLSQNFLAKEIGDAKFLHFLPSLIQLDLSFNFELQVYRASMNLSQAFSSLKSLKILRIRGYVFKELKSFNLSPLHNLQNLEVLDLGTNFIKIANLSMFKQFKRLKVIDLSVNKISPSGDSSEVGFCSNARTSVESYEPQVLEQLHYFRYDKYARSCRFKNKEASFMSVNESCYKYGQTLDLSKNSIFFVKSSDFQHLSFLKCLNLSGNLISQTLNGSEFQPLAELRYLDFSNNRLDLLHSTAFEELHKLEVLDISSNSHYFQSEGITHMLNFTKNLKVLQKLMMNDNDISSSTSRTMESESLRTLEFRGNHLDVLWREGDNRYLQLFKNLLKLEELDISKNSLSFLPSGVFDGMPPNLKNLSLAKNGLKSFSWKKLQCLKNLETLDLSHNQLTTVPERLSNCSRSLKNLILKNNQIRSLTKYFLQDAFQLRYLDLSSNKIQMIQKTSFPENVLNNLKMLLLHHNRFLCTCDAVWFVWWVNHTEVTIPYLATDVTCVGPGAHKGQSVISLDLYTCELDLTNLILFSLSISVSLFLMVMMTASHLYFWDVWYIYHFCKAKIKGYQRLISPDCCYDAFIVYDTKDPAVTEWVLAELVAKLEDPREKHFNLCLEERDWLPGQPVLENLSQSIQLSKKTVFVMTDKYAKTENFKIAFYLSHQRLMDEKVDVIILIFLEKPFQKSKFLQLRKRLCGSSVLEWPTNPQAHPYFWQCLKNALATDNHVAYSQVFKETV
Nature of the assay: Activation of human TLR7 expressed in HEK293XL assessed as fold induction of NF-kappaB activity at 50 ug/ml after 18 hrs by reporter gene assay relative to control. In a few lines:
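HEK293 cells stably expressing human TLR7 or TLR8, transiently transfected with SEAP reporter plasmid; medium replaced, SIMRA compounds added, 18 h incubation. Supernatant SEAP measured by QuantiBlue; expressed as fold increase in NF-κB activity over PBS control. Tabulated data at 50 μg/mL, representative of three independent experiments.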
On the technique in general: In a reporter assay the amount or activity of a reporter protein is the signal.

The target in assay [2] is T2, Toll-like receptor 9 (Mus musculus) (UniProt Q9EQU3).
T2 sequence (whole entry): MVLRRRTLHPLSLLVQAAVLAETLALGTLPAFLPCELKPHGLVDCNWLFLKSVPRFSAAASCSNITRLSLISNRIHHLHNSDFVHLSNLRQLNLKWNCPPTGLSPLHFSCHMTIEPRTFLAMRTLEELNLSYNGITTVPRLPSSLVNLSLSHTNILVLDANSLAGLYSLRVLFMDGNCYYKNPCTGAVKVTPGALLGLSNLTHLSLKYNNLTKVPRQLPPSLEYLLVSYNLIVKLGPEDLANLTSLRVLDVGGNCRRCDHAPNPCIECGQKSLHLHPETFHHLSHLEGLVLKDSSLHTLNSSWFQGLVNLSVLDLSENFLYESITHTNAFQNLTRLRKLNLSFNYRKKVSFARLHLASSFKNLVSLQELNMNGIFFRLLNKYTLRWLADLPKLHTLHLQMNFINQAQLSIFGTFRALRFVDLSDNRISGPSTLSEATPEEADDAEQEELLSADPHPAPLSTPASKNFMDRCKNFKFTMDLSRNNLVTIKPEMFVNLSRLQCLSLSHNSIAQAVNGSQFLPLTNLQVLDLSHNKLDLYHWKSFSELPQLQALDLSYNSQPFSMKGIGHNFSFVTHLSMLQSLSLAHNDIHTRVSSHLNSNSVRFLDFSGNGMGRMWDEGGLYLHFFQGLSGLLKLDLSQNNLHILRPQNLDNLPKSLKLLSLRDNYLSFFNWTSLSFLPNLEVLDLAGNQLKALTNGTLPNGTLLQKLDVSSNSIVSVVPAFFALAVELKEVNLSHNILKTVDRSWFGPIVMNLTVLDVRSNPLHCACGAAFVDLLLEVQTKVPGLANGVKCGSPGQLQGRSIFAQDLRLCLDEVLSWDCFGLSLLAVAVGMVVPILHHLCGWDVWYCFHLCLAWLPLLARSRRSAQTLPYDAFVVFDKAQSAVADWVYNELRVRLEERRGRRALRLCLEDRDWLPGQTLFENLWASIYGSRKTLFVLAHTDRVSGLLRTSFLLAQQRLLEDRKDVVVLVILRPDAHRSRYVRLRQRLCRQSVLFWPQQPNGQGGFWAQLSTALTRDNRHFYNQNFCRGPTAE
Briefly: Activation of mouse TLR9 expressed in HEK293 assessed as induction of NF-kappaB activity reporter gene assay. In kind it is cell-based.

The test system of assay [3] is Splenocyte. Briefly: Immunomodulatory activity in C57BL/6 mouse splenocytes bearing TLR7 receptor assessed as IL6 release at 100 ug/ml after 24 hrs by ELISA. In kind it is functional, cell-based. In a few lines: (§1)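 C57BL/6 splenocytes in RPMI 1640 with 10% FBS, penicillin/streptomycin, 2 mM L-glutamine, plated at 5 × 10^6 cells/mL; compounds in PBS added, 37 °C for 24 h. Supernatant IL-12 and IL-6 by ELISA; representative of three independent experiments.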
Background: An ELISA detects its analyte on a solid surface through an enzyme-linked reagent.

Assay [4] relates to Splenocyte. Nature of the assay: Immunomodulatory activity in C57BL/6 mouse splenocytes bearing TLR7 receptor assessed as IL12 release at 100 ug/ml after 24 hrs by ELISA. In kind it is functional, cell-based. In a few lines: as §1
Assay [5] has as its system PBMC. Briefly: Immunomodulatory activity in human PBMC assessed as induction of IL12 at 100 ug/ml after 24 hrs. In kind it is functional, cell-based. In a few lines: (§2)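 Human PBMCs plated at 5 × 10^6 cells/mL; compounds dissolved in PBS added at various concentrations, 37 °C for 24 h. Supernatant cytokines/chemokines quantified with human Luminex multiplex kit.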
Assay [6] deals with PBMC. Briefly: Immunomodulatory activity in human PBMC assessed as induction of TNFalpha at 100 ug/ml after 24 hrs. In kind it is functional, cell-based. In short, it runs like this: as §2

The structures appear in SMILES notation. Active and inactive are the calls of the source. The rule behind the calls is not given here.

On to `Nc1ccn([C@@H]2O[C@H](COP(=O)(S)O[C@H]3[C@@H](O)[C@H](n4ccc5c(=O)[nH]c(N)nc54)O[C@@H]3CO[C@H]3[C@@H](O)[C@H](n4cnc5c(N)ncnc54)O[C@@H]3COP(=O)(S)O[C@H]3[C@@H](O)[C@H](n4ccc5c(=O)[nH]c(N)nc54)O[C@@H]3COP(=O)(S)O[C@H]3[C@@H](O)[C@H](n4ccc(=O)[nH]c4=O)O[C@@H]3COP(=O)(S)O[C@H]3[C@@H](O)[C@H](n4ccc(N)nc4=O)O[C@@H]3COP(=O)(S)O[C@H]3[C@@H](O)[C@H](n4ccc5c(=O)[nH]c(N)nc54)O[C@@H]3COP(=O)(S)O[C@H]3[C@@H](O)[C@H](n4ccc(=O)[nH]c4=O)O[C@@H]3COP(=O)(S)O[C@H]3[C@@H](O)[C@H](n4ccc(=O)[nH]c4=O)O[C@@H]3CO)[C@@H](OP(=O)(S)OC[C@H]3O[C@@H](n4ccc(=O)[nH]c4=O)[C@H](O)[C@@H]3OP(=O)(S)OC[C@H]3O[C@@H](n4ccc(=O)[nH]c4=O)[C@H](O)[C@@H]3OP(=O)(S)OCC(O)COP(=O)(S)O[C@H]3[C@@H](O)[C@H](n4ccc(=O)[nH]c4=O)O[C@@H]3COP(=O)(S)O[C@H]3[C@@H](O)[C@H](n4ccc(=O)[nH]c4=O)O[C@@H]3COP(=O)(S)O[C@H]3[C@@H](O)[C@H](n4ccc(N)nc4=O)O[C@@H]3COP(=O)(S)O[C@H]3[C@@H](O)[C@H](n4ccc5c(=O)[nH]c(N)nc54)O[C@@H]3CO[C@H]3[C@@H](O)[C@H](n4cnc5c(N)ncnc54)O[C@@H]3COP(=O)(S)O[C@H]3[C@@H](O)[C@H](n4ccc5c(=O)[nH]c(N)nc54)O[C@@H]3COP(=O)(S)O[C@H]3[C@@H](O)[C@H](n4ccc(=O)[nH]c4=O)O[C@@H]3COP(=O)(S)O[C@H]3[C@@H](O)[C@H](n4ccc(N)nc4=O)O[C@@H]3COP(=O)(S)O[C@H]3[C@@H](O)[C@H](n4ccc5c(=O)[nH]c(N)nc54)O[C@@H]3COP(=O)(S)O[C@H]3[C@@H](O)[C@H](n4ccc(=O)[nH]c4=O)O[C@@H]3COP(=O)(S)O[C@H]3[C@@H](O)[C@H](n4ccc(=O)[nH]c4=O)O[C@@H]3CO)[C@H]2O)c(=O)n1` (some centres not stated), for which the fold change (FC) in assay [1] worked out at 26.7. Also, the result in assay [2] was inactive. Besides, the outcome in the assay with Splenocyte [3] and with Splenocyte [4] was Active. Besides, the Activity in the assay on PBMC [5] was found to be 1370 pg/mL; with PBMC [6], 415 pg/mL.

For the molecule `Nc1ccn([C@@H]2O[C@H](COP(=O)(S)O[C@H]3[C@@H](O)[C@H](n4cnc5c(N)ncnc54)O[C@@H]3CO)[C@@H](OP(=O)(S)OC[C@H]3O[C@@H](n4ccc5c(=O)[nH]c(N)nc54)[C@H](O)[C@@H]3OP(=O)(S)OC[C@H]3O[C@@H](n4ccc(=O)[nH]c4=O)[C@H](O)[C@@H]3OP(=O)(S)OC[C@H]3O[C@@H](n4ccc5c(=O)[nH]c(N)nc54)[C@H](O)[C@@H]3OP(=O)(S)OC[C@H]3O[C@@H](n4cnc5c(N)nc(N)nc54)[C@H](O)[C@@H]3OP(=O)(S)OC[C@H]3O[C@@H](n4cnc5c(N)ncnc54)[C@H](O)[C@@H]3OP(=O)(S)OC[C@H]3O[C@@H](n4ccc5c(=O)[nH]c(N)nc54)[C@H](O)[C@@H]3OP(=O)(S)OC[C@H]3O[C@@H](n4ccc(N)nc4=O)[C@H](O)[C@@H]3OP(=O)(S)OC[C@H]3O[C@@H](n4ccc(=O)[nH]c4=O)[C@H](O)[C@@H]3OP(=O)(S)OC[C@H]3O[C@@H](n4ccc(=O)[nH]c4=O)[C@H](O)[C@@H]3OP(=O)(S)OCC(O)COP(=O)(S)O[C@H]3[C@@H](O)[C@H](n4ccc(=O)[nH]c4=O)O[C@@H]3COP(=O)(S)O[C@H]3[C@@H](O)[C@H](n4ccc(=O)[nH]c4=O)O[C@@H]3COP(=O)(S)O[C@H]3[C@@H](O)[C@H](n4ccc(N)nc4=O)O[C@@H]3COP(=O)(S)O[C@H]3[C@@H](O)[C@H](n4ccc5c(=O)[nH]c(N)nc54)O[C@@H]3COP(=O)(S)O[C@H]3[C@@H](O)[C@H](n4cnc5c(N)nc(N)nc54)O[C@@H]3COP(=O)(S)O[C@H]3[C@@H](O)[C@H](n4cnc5c(N)nc(N)nc54)O[C@@H]3COP(=O)(S)O[C@H]3[C@@H](O)[C@H](n4ccc5c(=O)[nH]c(N)nc54)O[C@@H]3COP(=O)(S)O[C@H]3[C@@H](O)[C@H](n4ccc(=O)[nH]c4=O)O[C@@H]3COP(=O)(S)O[C@H]3[C@@H](O)[C@H](n4ccc5c(=O)[nH]c(N)nc54)O[C@@H]3COP(=O)(S)O[C@H]3[C@@H](O)[C@H](n4ccc(N)nc4=O)O[C@@H]3COP(=O)(S)O[C@H]3[C@@H](O)[C@H](n4cnc5c(N)ncnc54)O[C@@H]3CO)[C@H]2O)c(=O)n1` (some centres not stated), in assay [1], the fold change (FC) is 26.8. The result in assay [2] was inactive. Moreover, the result in the assay on Splenocyte [3] and with Splenocyte [4] was Active. The Activity with PBMC [5] was 864 pg/mL; in the assay on PBMC [6] it was 165 pg/mL.

The values are drawn from ChEMBL document CHEMBL1154352, “Toll-like receptor 7 selective synthetic oligoribonucleotide agonists: synthesis and structure-activity relationship studies” (J Med Chem, 2009).
